Source: PMC9933479 (ACS Omega, 2023)
Where two headings read alike, the source gives them in different places.

Key:
Assay in all cases: MTT assay, cytotoxicity/growth inhibition
[1] = system: PC-3 (prostate carcinoma); format: cell-based; conditions: Homo sapiens; for inhibition at 20 µM: 48 h, read-out: Cytotoxic Activity (% Growth Inhibition)
In short: (§1)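 Cells were grown in RPMI (A549, HCT-116, PC-3) or DMEM (MCF-7) with 10% FBS at 37 °C and 5% CO2. Seeding per well was […] and PC-3 8 × 10^4 cells. […] MTT 250 μg/mL, 4 h; DMSO; A570; triplicate; mean ± SE.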

MCF-7 (breast carcinoma) = format: cell-based; conditions: Homo sapiens; for inhibition at 20 µM: MCF7, 48 h, read-out: Cytotoxic Activity (% Growth Inhibition); for IC50: MCF7
In short: as §1

[2] = system: HCT-116 (colon carcinoma); format: cell-based; conditions: Homo sapiens; for inhibition at 20 µM: HCT-116, 48 h, read-out: Cytotoxic Activity (% Growth Inhibition); for IC50: HCT-116
In short: as §1

A549 (lung carcinoma) = format: cell-based, human; conditions: for inhibition at 20 µM / IC50: Homo sapiens; for inhibition at 20 µM: A549, 48 h; for IC50: A549; for Cytotoxic Activity (% Growth Inhibition): A549, 20 μM concentration, MTT, 48 h, 20 µM
In short: as §1

[3] = read-out: Cytotoxic Activity (% Growth Inhibition), A549, 20 μM concentration, MTT, 48 h

SMILES | inhibition at 20 µM [1] [%] | inhibition at 20 µM (MCF-7 (breast carcinoma)) [%] | inhibition at 20 µM [2] [%] | inhibition at 20 µM (A549 (lung carcinoma); [3]) [%] | IC50 [1] [µM] | IC50 (MCF-7 (breast carcinoma)) [µM] | IC50 [2] [µM] | IC50 (A549 (lung carcinoma)) [µM] | Cytotoxic Activity (% Growth Inhibition) (A549 (lung carcinoma)) [%] | inhibition at 20 µM (A549 (lung carcinoma); read-out: Cytotoxic Activity (% Growth Inhibition)) [%]
C[C@@]12COC(c3ccccc3)O[C@@H]1CC[C@]1(C)C2CC=C(COC(=O)Cc2ccc(Cl)cc2)[C@H]1/C=C/C1=CCOC1=O (stereo partly drawn) [Compound 8q, ((4aR,6aR,7S,10bR)-6a,10b-Dimethyl-7-((E)-2-(2-oxo-2,5-dihydrofuran-3-yl)vinyl)-3-phenyl-4a,5,6,6a,7,10,10a,10b-octahydro-1H-naphtho[2,1-d][1,3]dioxin-8-yl)methyl 2-(4-Chlorophenyl)acetate] | 39 ± 0.82 | 46 ± 0.72 | 36.1 ± 0.96 | 11 ± 1 |  |  |  |  |  | 
COc1cccc(C(=O)OCC2=CCC3[C@](C)(CO)[C@H](O)CC[C@@]3(C)[C@@H]2/C=C/C2=CCOC2=O)c1 (stereo partly drawn) [Compound 9b, ((1S,5R,6R,8aR)-6-Hydroxy-5-(hydroxymethyl)-5,8a-dimethyl-1-((E)-2-(2-oxo-2,5-dihydrofuran-3-yl)vinyl)-1,4,4a,5,6,7,8,8a-octahydronaphthalen-2-yl)methyl 3-Methoxybenzoate] | 7 ± 0.58 | 14.6 ± 0.09 | 0 | 39.85 ± 0.26 |  |  |  |  |  | 
Cc1ccc(CC(=O)OCC2=CCC3[C@]4(C)COC(c5ccccc5)O[C@@H]4CC[C@@]3(C)[C@@H]2/C=C/C2=CCOC2=O)cc1 (stereo partly drawn) [Compound 8t, ((4aR,6aR,7S,10bR)-6a,10b-Dimethyl-7-((E)-2-(2-oxo-2,5-dihydrofuran-3-yl)vinyl)-3-phenyl-4a,5,6,6a,7,10,10a,10b-octahydro-1H-naphtho[2,1-d][1,3]dioxin-8-yl)methyl 2-(p-Tolyl)acetate] | 69.5 ± 0.74 | 27 ± 0.29 | 45.9 ± 0.86 | 48.9 ± 0.73 |  |  |  |  |  | 
CCCCCCCCCCCC(=O)OCC1=CCC2[C@]3(C)COC(c4ccccc4)O[C@@H]3CC[C@@]2(C)[C@@H]1/C=C/C1=CCOC1=O (stereo partly drawn) [Compound 8y, ((4aR,6aR,7S,10bR)-6a,10b-Dimethyl-7-((E)-2-(2-oxo-2,5-dihydrofuran-3-yl)vinyl)-3-phenyl-4a,5,6,6a,7,10,10a,10b-octahydro-1H-naphtho[2,1-d][1,3]dioxin-8-yl)methyl Dodecanoate] | 32 ± 0.66 | 51 ± 0.35 | 40.1 ± 0.8 | 71 ± 0.77 | > 20 | 20 | > 20 | 11 |  | 
C[C@]1(CO)C2CC=C(COC(=O)c3cccc(Cl)c3)[C@@H](/C=C/C3=CCOC3=O)[C@]2(C)CC[C@H]1O (stereo partly drawn) [Compound 9d, ((1S,5R,6R,8aR)-6-Hydroxy-5-(hydroxymethyl)-5,8a-dimethyl-1-((E)-2-(2-oxo-2,5-dihydrofuran-3-yl)vinyl)-1,4,4a,5,6,7,8,8a-octahydronaphthalen-2-yl)methyl 3-Chlorobenzoate] | 0 | 10.02 ± 0.02 | 30.21 ± 0.15 | 49.19 ± 0.2 |  |  |  |  |  | 
C[C@]1(CO)C2CC=C(COC(=O)c3ccccc3C(F)(F)F)[C@@H](/C=C/C3=CCOC3=O)[C@]2(C)CC[C@H]1O (stereo partly drawn) [Compound 9n, ((1S,5R,6R,8aR)-6-Hydroxy-5-(hydroxymethyl)-5,8a-dimethyl-1-((E)-2-(2-oxo-2,5-dihydrofuran-3-yl)vinyl)-1,4,4a,5,6,7,8,8a-octahydronaphthalen-2-yl)methyl 2-(Trifluoromethyl)benzoate] | 72.2 ± 0.41 | 18 ± 0.58 | 44.9 ± 0.78 | 5.6 ± 0.14 | 5.7 | > 20 | > 20 | > 20 |  | 
COc1ccc(C(=O)OCC2=CCC3[C@]4(C)COC(c5ccccc5)O[C@@H]4CC[C@@]3(C)[C@@H]2/C=C/C2=CCOC2=O)cc1Cl (stereo partly drawn) [Compound 8l, ((4aR,6aR,7S,10bR)-6a,10b-Dimethyl-7-((E)-2-(2-oxo-2,5-dihydrofuran-3-yl)vinyl)-3-phenyl-4a,5,6,6a,7,10,10a,10b-octahydro-1H-naphtho[2,1-d][1,3]dioxin-8-yl)methyl 3-Chloro-4-methoxybenzoate] | 62 ± 0.97 | 51 ± 0.5 | 36.2 ± 0.8 | < 60 |  |  |  |  | 61.6 ± 0.83 | 
C[C@]1(CO)C2CC=C(COC(=O)Cc3ccc(Cl)c(Cl)c3)[C@@H](/C=C/C3=CCOC3=O)[C@]2(C)CC[C@H]1O (stereo partly drawn) [Compound 9v, ((1S,5R,6R,8aR)-6-Hydroxy-5-(hydroxymethyl)-5,8a-dimethyl-1-((E)-2-(2-oxo-2,5-dihydrofuran-3-yl)vinyl)-1,4,4a,5,6,7,8,8a-octahydronaphthalen-2-yl)methyl 2-(3,4-Dichlorophenyl)acetate] | 26.5 ± 0.54 | 29 ± 0.78 | 5.7 ± 6.1 | 72 | > 20 | > 20 | > 20 | 7.5 | 72.7 ± 0.54 | 
C[C@]1(CO)C2CC=C(COC(=O)c3ccoc3)[C@@H](/C=C/C3=CCOC3=O)[C@]2(C)CC[C@H]1O (stereo partly drawn) [Compound 9g, ((1S,5R,6R,8aR)-6-Hydroxy-5-(hydroxymethyl)-5,8a-dimethyl-1-((E)-2-(2-oxo-2,5-dihydrofuran-3-yl)vinyl)-1,4,4a,5,6,7,8,8a-octahydronaphthalen-2-yl)methyl Furan-3-carboxylate] | 11 ± 0.22 | 0 | 11.28 ± 0.1 | 63.58 ± 0.08 |  |  |  |  |  | 
Cc1cccc(C(=O)OCC2=CCC3[C@]4(C)COC(c5ccccc5)O[C@@H]4CC[C@@]3(C)[C@@H]2/C=C/C2=CCOC2=O)c1 (stereo partly drawn) [Compound 8i, ((4aR,6aR,7S,10bR)-6a,10b-Dimethyl-7-((E)-2-(2-oxo-2,5-dihydrofuran-3-yl)vinyl)-3-phenyl-4a,5,6,6a,7,10,10a,10b-octahydro-1H-naphtho[2,1-d][1,3]dioxin-8-yl)methyl 3-Methylbenzoate] | 0 | 4.37 ± 0.01 | 4.35 ± 0.54 | 68 |  |  |  |  | 67.66 ± 0.23 | 
COc1cc(OC)cc(C(=O)OCC2=CCC3[C@](C)(CO)[C@H](O)CC[C@@]3(C)[C@@H]2/C=C/C2=CCOC2=O)c1 (stereo partly drawn) [Compound 9j, ((1S,5R,6R,8aR)-6-Hydroxy-5-(hydroxymethyl)-5,8a-dimethyl-1-((E)-2-(2-oxo-2,5 dihydrofuran-3-yl)vinyl)-1,4,4a,5,6,7,8,8a-octahydronaphthalen-2-yl)methyl 3,5-Dimethoxybenzoate] | 70 ± 0.82 | 51 ± 0.49 | 23.9 ± 0.49 | 8.7 ± 0.45 | 6.1 | 16.6 | > 20 | > 20 |  | 
C[C@]1(CO)C2CC=C(COC(=O)Cc3ccccc3)[C@@H](/C=C/C3=CCOC3=O)[C@]2(C)CC[C@H]1O (stereo partly drawn) [Compound 9o, ((1S,5R,6R,8aR)-6-Hydroxy-5-(hydroxymethyl)-5,8a-dimethyl-1-((E)-2-(2-oxo-2,5-dihydrofuran-3-yl)vinyl)-1,4,4a,5,6,7,8,8a-octahydronaphthalen-2-yl)methyl 2-Phenylacetate] | 15 ± 0.72 | 29.2 ± 0.29 | 0 |  |  |  |  |  |  | 43.4 ± 0.19
C[C@@]12COC(c3ccccc3)O[C@@H]1CC[C@]1(C)C2CC=C(COC(=O)c2cccc(Br)c2)[C@H]1/C=C/C1=CCOC1=O (stereo partly drawn) [Compound 8e, ((4aR,6aR,7S,10bR)-6a,10b-Dimethyl-7-((E)-2-(2-oxo-2,5-dihydrofuran-3-yl)vinyl)-3-phenyl-4a,5,6,6a,7,10,10a,10b-octahydro-1H-naphtho[2,1-d][1,3]dioxin-8-yl)methyl 3-Bromobenzoate] | 0 | 0 | 0 | 31.59 ± 0.23 |  |  |  |  |  | 
C[C@]1(CO)C2CC=C(COC(=O)c3cccc(Br)c3)[C@@H](/C=C/C3=CCOC3=O)[C@]2(C)CC[C@H]1O (stereo partly drawn) [Compound 9e, ((1S,5R,6R,8aR)-6-Hydroxy-5-(hydroxymethyl)-5,8a-dimethyl-1-((E)-2-(2-oxo-2,5-dihydrofuran-3-yl)vinyl)-1,4,4a,5,6,7,8,8a-octahydronaphthalen-2-yl)methyl 3-Bromobenzoate] | 0 | 1.93 ± 0.1 | 14.1 ± 0.24 | 50.55 ± 0.17 |  |  |  |  |  | 
CCCCCCCCCC(=O)OCC1=CCC2[C@](C)(CO)[C@H](O)CC[C@@]2(C)[C@@H]1/C=C/C1=CCOC1=O (stereo partly drawn) [Compound 9x, ((1S,5R,6R,8aR)-6-Hydroxy-5-(hydroxymethyl)-5,8a-dimethyl-1-((E)-2-(2-oxo-2,5-dihydrofuran-3-yl)vinyl)-1,4,4a,5,6,7,8,8a-octahydronaphthalen-2-yl)methyl Decanoate] | 24 ± 0.83 | 46 ± 0.84 | 2.7 ± 0.51 | 23.2 ± 0.74 |  |  |  |  |  | 
C[C@@]12COC(c3ccccc3)O[C@@H]1CC[C@]1(C)C2CC=C(COC(=O)Cc2ccc(Cl)c(Cl)c2)[C@H]1/C=C/C1=CCOC1=O (stereo partly drawn) [Compound 8v, ((4aR,6aR,7S,10bR)-6a,10b-Dimethyl-7-((E)-2-(2-oxo-2,5-dihydrofuran-3-yl)vinyl)-3-phenyl-4a,5,6,6a,7,10,10a,10b-octahydro-1H-naphtho[2,1-d][1,3]dioxin-8-yl)methyl 2-(3,4-Dichlorophenyl)acetate] | 70.3 ± 0.54 | 34 ± 0.28 | 12.5 ± 0.78 | 41.6 ± 0.98 | 8.4 | > 20 | > 20 | > 20 |  | 
